Measured values of several laboratories.
Lines come from different studies, so protocols differ.
Target: Inhibitor of nuclear factor kappa-B kinase subunit epsilon (IKBKE, Homo sapiens, UniProt Q14164)
One construct used (Q14164 1-716): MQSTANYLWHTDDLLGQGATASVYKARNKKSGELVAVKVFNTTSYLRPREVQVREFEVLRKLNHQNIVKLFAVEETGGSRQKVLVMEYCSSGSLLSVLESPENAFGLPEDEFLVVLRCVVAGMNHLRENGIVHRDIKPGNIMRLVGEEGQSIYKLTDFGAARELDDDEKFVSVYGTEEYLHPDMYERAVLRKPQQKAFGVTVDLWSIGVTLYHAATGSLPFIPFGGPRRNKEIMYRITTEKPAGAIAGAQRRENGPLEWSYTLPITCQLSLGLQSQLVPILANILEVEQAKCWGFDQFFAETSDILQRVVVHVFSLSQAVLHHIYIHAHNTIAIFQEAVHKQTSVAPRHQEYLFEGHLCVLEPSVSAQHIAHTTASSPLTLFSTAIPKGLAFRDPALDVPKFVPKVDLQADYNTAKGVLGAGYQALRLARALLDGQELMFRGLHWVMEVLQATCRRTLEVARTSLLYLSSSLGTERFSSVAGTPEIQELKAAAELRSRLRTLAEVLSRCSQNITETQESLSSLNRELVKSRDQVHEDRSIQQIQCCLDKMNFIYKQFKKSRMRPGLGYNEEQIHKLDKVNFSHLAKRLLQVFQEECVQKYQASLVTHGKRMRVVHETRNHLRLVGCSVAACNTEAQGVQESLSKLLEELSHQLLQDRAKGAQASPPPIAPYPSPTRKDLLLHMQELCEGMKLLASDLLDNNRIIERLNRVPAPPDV

O=C(c1ccc(Nc2ncc(Cl)c(-c3ccc(Cl)s3)n2)cc1)N1CCC(N2CCCC2)CC1 — remaining binding (binding; competition with immobilised ligand; 1 µM): 7.7%
CN(C)c1ncc(F)c(-c2cnn3ncccc23)n1 — remaining binding (binding; 1 µM): 99%
CCCOc1ccc([C@@H]2[C@@H](C(=O)O)[C@H](c3ccc4c(c3)OCO4)CN2CC(=O)Nc2c(CC)cccc2CC)cc1 — remaining binding (cell-free assay; competition with immobilised ligand; 1 µM): 85%
O=C(NCCCN1CCOCC1)c1ccc(Nc2ncc(Cl)c(-c3ccc(Cl)s3)n2)cc1 — remaining binding (binding; competition with immobilised ligand; 1 µM): 52%
CCC(=O)N[C@@H]1CC[C@H](C(=O)N(C)c2ccc(-c3nc4ccccc4o3)cc2)C1 — remaining binding (cell-free assay; competition with immobilised ligand; 1 µM): 60%
C[C@@H]1CCN(c2nccc(-c3cnn4ncccc34)n2)C1 — remaining binding (binding; 1 µM): 82%
COc1cnc(Nc2cccc(S(N)(=O)=O)c2)nc1N1CCN(c2ccccc2)CC1 — remaining binding (binding; competition with immobilised ligand; 1 µM): 57%
N[C@@H]1CCN(c2nccc(-c3cnn4ncccc34)n2)C1 — remaining binding (binding; 1 µM): 100%
O=C(c1ccc(Nc2ncc(Cl)c(-c3cc4ccccc4s3)n2)cc1)N1CCC(N2CCCC2)CC1 — remaining binding (binding; competition with immobilised ligand; 1 µM): 21%
CC1CCCN1c1nccc(-c2cnn3ncccc23)n1 (centres unmarked) — remaining binding (binding; 1 µM): 100%
O=C(Nc1c[nH]nc1C(=O)NC1CCNCC1)c1cc(F)cc(F)c1 — remaining binding (binding; competition with immobilised ligand; 1 µM): 100%
CCc1ccccc1C(=O)Nc1n[nH]c2c(C)c(F)c(C3C(C#N)=C(C)N(C)C(C)=C3C#N)cc12 — remaining binding (cell-free assay; competition with immobilised ligand; 1 µM): 68%
CN(CCCC(F)(F)F)c1nccc(-c2cnn3ncccc23)n1 — remaining binding (binding; 1 µM): 100%
O=C(NCc1ncc(C(F)(F)F)cc1Cl)c1ccc2c(c1)C1(CCS(=O)(=O)CC1)[C@H](C1CC1)N2S(=O)(=O)c1ccc(F)cc1 — remaining binding (cell-free assay; competition with immobilised ligand; 1 µM): 77%
C[C@@H](c1ccc(-n2cnc3c(N)ncnc32)cc1)N1CCc2nn(C)c(Cc3ccccc3)c2C1=O — remaining binding (binding; competition with immobilised ligand; 0.1 µM): 73%
COc1cnc(Nc2cccc(S(N)(=O)=O)c2)nc1N1CCN(c2ccccc2)C(=O)C1 — remaining binding (binding; competition with immobilised ligand; 1 µM): 50%
CC(C)(O)c1cncc(-c2nc3ccc(F)cc3n2C2CC2)c1 — remaining binding (cell-free assay; competition with immobilised ligand; 1 µM): 100%
CCN1CCN(Cc2ccc(C(=O)Nc3ccc(C)c(Oc4ccc5c(c4)CC(=O)N5)c3)cc2C(F)(F)F)CC1 — remaining binding (binding; competition with immobilised ligand; 1 µM): 100%
CN(C)CC#Cc1ccc(OCCCc2sc(N3CCc4cccc(C(=O)Nc5nc6ccccc6s5)c4C3)nc2C(=O)O)c(F)c1 — remaining binding (cell-free assay; competition with immobilised ligand; 1 µM): 100%
CN(c1nccc(-c2cnn3ncccc23)n1)C1CC1 — remaining binding (binding; 1 µM): 100%
